Experimental data reported in ChEMBL document CHEMBL4017511, “Discovery of Fragment-Derived Small Molecules for in Vivo Inhibition of Ketohexokinase (KHK)” (J Med Chem, 2017).
Values after ≈ are worked out from the molar mass of the structure shown. Values belong to the compound of their own block, whether it stands above or below them. Active and inactive are the calls of the source. The rule behind the calls is not given here.

Assays:
Ketohexokinase [1] = target: T1, Ketohexokinase (Homo sapiens, UniProt P50053); test: Binding affinity to full length recombinant human biotin-labeled KHK by SPR assay
T1 sequence (P50053 whole entry): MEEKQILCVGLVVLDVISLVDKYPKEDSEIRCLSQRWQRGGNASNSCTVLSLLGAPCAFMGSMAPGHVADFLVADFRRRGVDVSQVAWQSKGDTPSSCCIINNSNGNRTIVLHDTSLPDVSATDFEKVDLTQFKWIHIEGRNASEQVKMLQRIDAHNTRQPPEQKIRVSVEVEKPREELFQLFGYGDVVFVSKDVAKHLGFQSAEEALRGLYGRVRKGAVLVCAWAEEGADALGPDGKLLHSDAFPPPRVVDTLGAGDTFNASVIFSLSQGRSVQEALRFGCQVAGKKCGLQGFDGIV
Procedure, shortened: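 Full-length biotinylated KHK captured on a streptavidin sensor (7000-8000 RU). Run buffer was 50 mM HEPES pH 7.4, 150 mM NaCl, 0.01% P20, 500 µM TCEP, 3% DMSO at 25 °C. Eleven 2-fold concentrations from 300 µM top, stop-flow with 60 s association and ≥120 s dissociation. Data double-referenced and DMSO-corrected; KD by steady-state affinity fit, n=1.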

Ketohexokinase [2] = target: T1, Ketohexokinase; test: Inhibition of recombinant human N-terminal His-tagged KHK expressed in Escherichia coli BL21(DE3) using fructose as substrate incubated for 30 mins followed by ATP addition measured for 30 mins by pyruvate kinase-lactate dehydrogenase coupled enzyme assay; conditions: read-out: IC50
Procedure, shortened: (§1)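 Thrombin-cleaved (His-tag removed) human or rat KHK at 10 nM, preincubated 30 min at room temperature with compound (11-point series, 2.5% DMSO). Started with 0.2 mM ATP; NADH A340 read kinetically for 30 min. IC50 from nonlinear fit of percent inhibition; mean of replicates.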

[3] = target: T2, Ketohexokinase (Homo sapiens) (UniProt P50053); test: Inhibition of recombinant full length human His-tagged KHK expressed in Escherichia coli BL21(DE3) using at 240 uM by 1D NMR-STD spectroscopic method
T2 sequence (whole entry): T1 sequence (P50053 whole entry)
Procedure, shortened: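 Full-length His-tagged human KHK (tag retained) at 5 μM in 50 mM Tris-d, 100 mM NaCl, 2 mM TCEP-d, 5% glycerol-d, pH 7.5, 298 K. AMP-PMP at 240 μM served as positive control. Saturation-transfer difference NMR used 512 scans and 3 s Gaussian on/off-resonance saturation. Binding was called from positive difference signals, with ligands assigned against each fragment's 1D 1H reference spectrum.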

[4] = Apparent clearance in human liver microsomes; format: ADME, microsome; conditions: read-out: CLH(app)
[5] = Octanol/water partition coefficient, log D of the compound at pH 7.4 by shake-flask method; format: physicochemical
Procedure, shortened: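 LogD measured by shake-flask octanol:water partition at pH 7.4.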

Ketohexokinase [6] = target: T3, Ketohexokinase (Rattus norvegicus, UniProt Q02974); test: Inhibition of recombinant rat N-terminal His-tagged KHK expressed in Escherichia coli BL21(DE3) using fructose as substrate incubated for 30 mins followed by ATP addition measured for 30 mins by pyruvate kinase-lactate dehydrogenase coupled enzyme assay; procedure, shortened: as §1
T3 sequence (Q02974 whole entry): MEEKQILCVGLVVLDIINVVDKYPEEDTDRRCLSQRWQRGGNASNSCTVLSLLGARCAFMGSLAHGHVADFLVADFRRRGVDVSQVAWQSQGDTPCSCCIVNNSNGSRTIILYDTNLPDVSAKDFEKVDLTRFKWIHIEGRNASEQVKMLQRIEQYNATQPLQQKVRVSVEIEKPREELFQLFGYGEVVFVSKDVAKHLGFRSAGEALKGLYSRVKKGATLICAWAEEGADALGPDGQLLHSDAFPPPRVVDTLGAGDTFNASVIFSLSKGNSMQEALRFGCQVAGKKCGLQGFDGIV

[7] = Apparent permeability in RRCK cells by LC-MS/MS analysis; format: ADME, cell-based, Canis lupus familiaris, MDCKII-LE; conditions: dog, MDCK
[8] = Thermodynamic solubility of compound at pH 7.4; format: physicochemical; conditions: buffer, read-out: Therm_solubility
Procedure, shortened: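 Thermodynamic solubility determined at pH 7.4.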

[9] = Fraction unbound in human plasma at 10 uM measured at 2 to 24 hrs by equilibrium dialysis method; format: ADME, cell-free
Rattus norvegicus [10] = test: Unbound Cmax in rat at 300 mg/kg, po; format: ADME, organism-based; conditions: in vivo
Procedure, shortened: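 Rats given 300 mg/kg orally in 0.25% HPC-SL/0.05% DOSS vehicle. Free plasma concentrations determined; mean ± SD, n = 3 per data point.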

[11] = Volume of distribution in rat at 1 mg/kg, iv; format: ADME, organism-based; conditions: in vivo
Procedure, shortened: (§2)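 Rat PK following a 1 mg/kg intravenous dose; systemic clearance, volume of distribution and effective half-life derived from plasma exposure.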

[12] = Half life in rat at 1 mg/kg, iv; format: ADME, organism-based; conditions: in vivo; procedure, shortened: as §2
Rattus norvegicus [13] = test: Oral bioavailability in rat at 5 mg/kg; format: ADME, organism-based; conditions: in vivo
[14] = Cmax in rat at 5 mg/kg; format: ADME, organism-based; design: dose 5 mg/kg; conditions: in vivo
Rattus norvegicus [15] = test: AUClast in rat at 5 mg/kg, po; format: ADME, organism-based; design: dose 5 mg/kg, route oral, time 0 - last; conditions: in vivo
Rattus norvegicus [16] = test: Time required for plasma concentration to reach above in vitro rat KHK IC50 in rat at 150 mg/kg, po
Procedure, shortened: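 Rats dosed orally at 150 mg/kg as a nanocrystal suspension (1% polyvinylpyrrolidone / 0.025% sodium lauryl sulfate / 1% pluronic).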

Salmonella typhimurium = test: Genotoxicity in Salmonella typhimurium by Ames test; format: toxicity; conditions: salmonella enterica subsp. enterica serovar typhimurium
HepG2 = test: Cytotoxicity against human HepG2 cells up to 300 uM after 72 hrs; format: cell-based; conditions: hepg2, 72 h
Procedure, shortened: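 HepG2 cells incubated with compound at concentrations up to 300 µM for 72 hours to assess toxicity.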

Rattus norvegicus [17] = test: In vivo inhibition of KHK-C in po dosed Sprague-Dawley rat assessed as decrease in F1P levels in liver administered for 1 hr followed by bolus fructose administration measured 2 mins after iv infusion by LC/MS analysis; format: functional
Procedure, shortened: (§3)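 Male Sprague Dawley rats (~200 g, jugular-cannulated) were fasted 16 h and given oral compound as a 0.5% methylcellulose nano-milled suspension. After 1 h they received an i.v. fructose bolus of 500 mg/kg over 20 s, and were decapitated 2 min later. Liver and kidney F1P was quantified by ion-exchange LC/MS/MS against a 13C-xylitol internal standard. ED50 from a four-parameter fit; n = 7-8.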

Rattus norvegicus [18] = test: In vivo inhibition of KHK-C in po dosed Sprague-Dawley rat assessed as decrease in F1P levels in kidney administered for 1 hr followed by bolus fructose administration measured 2 mins after iv infusion by LC/MS analysis; format: functional; procedure, shortened: as §3
Rattus norvegicus [19] = test: In vivo inhibition of fructose metabolism in po dosed Sprague-Dawley rat assessed as increase in plasma fructose level administered for 1 hr followed by oral bolus fructose administration measured after 2 mins by LC/MS analysis; format: functional, organism-based
Procedure, shortened: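 Fasted (16 h) non-cannulated male Sprague Dawley rats were dosed orally with compound in a 0.5% methylcellulose nano-milled suspension. One hour later they received 2 g/kg oral fructose. Tail-vein K2EDTA plasma was methanol-extracted with 13C6-fructose internal standard and analysed by HILIC LC-MS/MS; n = 6-8.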

[20] = target: Voltage-gated inwardly rectifying potassium channel KCNH2 (Homo sapiens, UniProt Q12809); test: Inhibition of human ERG
Sequence of Voltage-gated inwardly rectifying potassium channel KCNH2 (Q12809 whole entry): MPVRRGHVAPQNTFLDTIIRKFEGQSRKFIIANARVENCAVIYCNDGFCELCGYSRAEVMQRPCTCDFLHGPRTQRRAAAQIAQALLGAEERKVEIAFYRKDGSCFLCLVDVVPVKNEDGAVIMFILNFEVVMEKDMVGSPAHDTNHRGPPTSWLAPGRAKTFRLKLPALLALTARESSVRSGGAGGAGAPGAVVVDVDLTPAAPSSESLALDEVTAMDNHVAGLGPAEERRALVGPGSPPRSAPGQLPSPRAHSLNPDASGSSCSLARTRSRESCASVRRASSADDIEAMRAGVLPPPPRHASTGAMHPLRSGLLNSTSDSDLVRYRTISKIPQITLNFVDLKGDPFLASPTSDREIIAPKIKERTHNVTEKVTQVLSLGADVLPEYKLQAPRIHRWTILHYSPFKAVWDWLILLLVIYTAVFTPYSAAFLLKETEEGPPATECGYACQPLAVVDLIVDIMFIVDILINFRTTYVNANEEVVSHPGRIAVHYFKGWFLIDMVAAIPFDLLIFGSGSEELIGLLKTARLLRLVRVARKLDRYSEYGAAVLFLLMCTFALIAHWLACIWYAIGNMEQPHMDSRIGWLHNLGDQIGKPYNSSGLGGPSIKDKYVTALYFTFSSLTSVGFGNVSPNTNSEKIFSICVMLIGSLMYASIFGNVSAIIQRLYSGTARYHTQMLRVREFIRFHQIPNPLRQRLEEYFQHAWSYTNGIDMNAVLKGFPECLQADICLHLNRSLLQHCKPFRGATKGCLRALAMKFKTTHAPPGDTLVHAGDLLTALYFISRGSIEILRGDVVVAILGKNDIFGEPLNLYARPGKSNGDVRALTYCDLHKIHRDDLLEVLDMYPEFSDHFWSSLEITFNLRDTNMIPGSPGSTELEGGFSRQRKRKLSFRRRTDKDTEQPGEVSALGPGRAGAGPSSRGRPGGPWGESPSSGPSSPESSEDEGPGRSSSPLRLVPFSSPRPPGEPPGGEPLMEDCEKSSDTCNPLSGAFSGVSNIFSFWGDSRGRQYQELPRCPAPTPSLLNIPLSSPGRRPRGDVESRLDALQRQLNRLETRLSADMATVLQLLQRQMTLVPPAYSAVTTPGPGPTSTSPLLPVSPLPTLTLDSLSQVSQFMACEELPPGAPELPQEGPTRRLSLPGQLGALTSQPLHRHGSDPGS

Cytochrome P450 1A2 = target: T4, Cytochrome P450 1A2 (Homo sapiens, UniProt P05177); test: Inhibition of human CYP1A2 at 3 uM; format: ADME
T4 sequence (P05177 whole entry): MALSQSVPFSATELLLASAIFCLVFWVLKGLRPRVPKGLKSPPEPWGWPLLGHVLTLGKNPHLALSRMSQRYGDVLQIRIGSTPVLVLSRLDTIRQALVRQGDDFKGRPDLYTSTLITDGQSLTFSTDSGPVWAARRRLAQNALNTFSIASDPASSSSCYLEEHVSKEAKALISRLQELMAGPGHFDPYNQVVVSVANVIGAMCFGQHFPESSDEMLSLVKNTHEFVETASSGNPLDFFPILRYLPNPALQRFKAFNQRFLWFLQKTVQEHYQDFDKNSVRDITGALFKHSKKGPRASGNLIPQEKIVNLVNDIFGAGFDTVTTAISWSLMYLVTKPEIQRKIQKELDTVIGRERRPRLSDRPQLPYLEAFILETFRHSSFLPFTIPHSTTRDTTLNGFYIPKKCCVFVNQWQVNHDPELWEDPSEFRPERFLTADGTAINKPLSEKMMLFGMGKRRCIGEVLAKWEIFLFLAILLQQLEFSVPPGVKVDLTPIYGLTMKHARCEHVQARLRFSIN

Cytochrome P450 2C19 = Cytochrome P450 2C19 (Homo sapiens, UniProt P33261); test: Inhibition of human CYP2C19 at 3 uM; format: ADME
Sequence of Cytochrome P450 2C19 (P33261 whole entry): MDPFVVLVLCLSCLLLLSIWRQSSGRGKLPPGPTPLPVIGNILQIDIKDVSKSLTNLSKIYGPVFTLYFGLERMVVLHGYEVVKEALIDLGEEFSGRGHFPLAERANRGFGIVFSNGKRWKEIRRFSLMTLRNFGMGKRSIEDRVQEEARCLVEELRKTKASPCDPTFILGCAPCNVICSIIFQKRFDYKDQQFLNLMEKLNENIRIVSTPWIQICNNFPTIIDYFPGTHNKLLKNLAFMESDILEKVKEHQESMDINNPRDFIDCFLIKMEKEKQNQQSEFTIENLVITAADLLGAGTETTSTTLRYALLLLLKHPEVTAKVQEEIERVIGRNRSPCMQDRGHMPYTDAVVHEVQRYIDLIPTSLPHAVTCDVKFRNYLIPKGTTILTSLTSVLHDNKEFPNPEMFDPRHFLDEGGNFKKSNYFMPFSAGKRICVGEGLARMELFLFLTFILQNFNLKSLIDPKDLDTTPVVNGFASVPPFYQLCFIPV

Cytochrome P450 2C8 = target: T5, Cytochrome P450 2C8 (Homo sapiens, UniProt P10632); test: Inhibition of human CYP2C8 at 3 uM; format: ADME
T5 sequence (P10632 whole entry): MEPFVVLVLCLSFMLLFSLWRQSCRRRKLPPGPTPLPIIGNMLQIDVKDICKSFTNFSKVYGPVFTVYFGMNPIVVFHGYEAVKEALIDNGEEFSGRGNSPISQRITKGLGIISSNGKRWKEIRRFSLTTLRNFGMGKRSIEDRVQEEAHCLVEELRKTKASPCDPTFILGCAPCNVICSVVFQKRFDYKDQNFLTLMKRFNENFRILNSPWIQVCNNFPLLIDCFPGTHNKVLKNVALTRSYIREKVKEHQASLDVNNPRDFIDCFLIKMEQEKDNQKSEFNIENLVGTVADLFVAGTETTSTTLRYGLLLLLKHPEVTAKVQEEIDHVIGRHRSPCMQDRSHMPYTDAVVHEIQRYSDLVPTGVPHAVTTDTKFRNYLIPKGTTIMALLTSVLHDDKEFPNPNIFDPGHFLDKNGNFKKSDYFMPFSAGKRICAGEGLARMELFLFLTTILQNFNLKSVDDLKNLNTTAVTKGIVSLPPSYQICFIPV

Cytochrome P450 2C9 = Cytochrome P450 2C9 (Homo sapiens, UniProt P11712); test: Inhibition of human CYP2C9 at 3 uM; format: ADME
Sequence of Cytochrome P450 2C9 (P11712 whole entry): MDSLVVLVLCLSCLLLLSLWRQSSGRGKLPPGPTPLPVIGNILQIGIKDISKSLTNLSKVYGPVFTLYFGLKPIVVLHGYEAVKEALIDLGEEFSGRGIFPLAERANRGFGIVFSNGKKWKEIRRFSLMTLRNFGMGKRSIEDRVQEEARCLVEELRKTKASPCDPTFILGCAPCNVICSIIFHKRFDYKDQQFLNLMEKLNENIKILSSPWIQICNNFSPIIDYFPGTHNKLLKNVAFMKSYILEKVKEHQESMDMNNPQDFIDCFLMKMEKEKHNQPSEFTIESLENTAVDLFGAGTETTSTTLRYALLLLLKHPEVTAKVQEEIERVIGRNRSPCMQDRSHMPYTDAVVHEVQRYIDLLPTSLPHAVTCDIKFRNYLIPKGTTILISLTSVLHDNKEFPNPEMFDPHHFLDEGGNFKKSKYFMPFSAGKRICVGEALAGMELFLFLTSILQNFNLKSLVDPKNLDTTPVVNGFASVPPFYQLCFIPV

Cytochrome P450 2D6 = Cytochrome P450 2D6 (Homo sapiens, UniProt P10635); test: Inhibition of human CYP2D6 at 3 uM; format: ADME
Sequence of Cytochrome P450 2D6 (P10635 whole entry): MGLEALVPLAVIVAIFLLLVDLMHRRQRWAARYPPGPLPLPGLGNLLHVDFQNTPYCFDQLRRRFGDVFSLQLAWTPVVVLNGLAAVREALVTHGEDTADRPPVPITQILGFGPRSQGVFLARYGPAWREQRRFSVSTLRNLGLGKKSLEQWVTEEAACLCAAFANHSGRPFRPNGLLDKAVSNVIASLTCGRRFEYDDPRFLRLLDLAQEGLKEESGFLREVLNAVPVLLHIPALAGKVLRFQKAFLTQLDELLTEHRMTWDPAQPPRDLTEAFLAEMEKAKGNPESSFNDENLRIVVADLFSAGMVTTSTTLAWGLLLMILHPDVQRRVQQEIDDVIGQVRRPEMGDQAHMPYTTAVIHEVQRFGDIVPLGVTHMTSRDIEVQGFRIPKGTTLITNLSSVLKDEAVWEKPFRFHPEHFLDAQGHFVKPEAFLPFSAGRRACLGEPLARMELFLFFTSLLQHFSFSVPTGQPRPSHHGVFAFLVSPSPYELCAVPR

Cytochrome P450 3A4 = Cytochrome P450 3A4 (Homo sapiens, UniProt P08684); test: Inhibition of human CYP3A4 at 3 uM; format: ADME
Sequence of Cytochrome P450 3A4 (P08684 whole entry): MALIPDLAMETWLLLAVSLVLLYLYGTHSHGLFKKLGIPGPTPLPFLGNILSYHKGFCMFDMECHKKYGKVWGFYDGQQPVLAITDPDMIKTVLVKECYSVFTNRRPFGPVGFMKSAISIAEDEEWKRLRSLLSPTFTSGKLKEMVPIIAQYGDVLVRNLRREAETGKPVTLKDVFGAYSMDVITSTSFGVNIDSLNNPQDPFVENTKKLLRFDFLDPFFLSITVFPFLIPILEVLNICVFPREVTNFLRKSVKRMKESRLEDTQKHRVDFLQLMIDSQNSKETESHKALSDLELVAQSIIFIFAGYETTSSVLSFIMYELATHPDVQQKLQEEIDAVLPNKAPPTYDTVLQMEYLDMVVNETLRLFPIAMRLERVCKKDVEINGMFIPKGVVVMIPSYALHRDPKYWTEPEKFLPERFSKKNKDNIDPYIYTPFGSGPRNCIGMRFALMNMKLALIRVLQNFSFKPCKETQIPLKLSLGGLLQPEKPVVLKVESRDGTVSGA

[21] = Apparent clearance in rat liver microsomes; format: ADME, microsome; conditions: read-out: CLH(app)
Ketohexokinase [22] = target: T1, Ketohexokinase
Ketohexokinase [23] = target: T1, Ketohexokinase; remark: listed apart in the source
[24] = Rattus norvegicus, Sprague-Dawley

Compound: C[C@]1(O)CCN(c2nc(N3C[C@H](O)[C@@H](O)C3)cc(C(F)(F)F)c2C#N)C1
IC50 (Ketohexokinase [6]; read-out: IC50): 340 nM
IC50 (Ketohexokinase [6]; read-out: pIC50 (converted)): 501 nM
microsomal CLint [4]: < 8 µL/min/mg
logD [5]: 2.2
Papp [7]: 3.5 ×10⁻⁶ cm/s
solubility thermodynamic [8]: 503 µM (≈ 187 µg/mL)
fraction unbound at 10 µM [9]: 0.13
Vd [11]: 1.38 L/kg
half-life [12]: 72 min
F (Rattus norvegicus [13]): 45%
Cmax [14]: 2940 ng/mL
AUClast (Rattus norvegicus [15]): 14.5 µg·h/mL
Time (Rattus norvegicus [16]): 14 h
Activity (Salmonella typhimurium): Non-Toxic
Activity (HepG2): Non-Toxic
inhibition (Rattus norvegicus [17]): Dose-dependent effect
pED50 (Rattus norvegicus [17]): 1.48
ED50 (Rattus norvegicus [17]; [24]): 30 mg/kg
inhibition (Rattus norvegicus [18]): Dose-dependent effect
pED50 (Rattus norvegicus [18]): 1.2
ED50 (Rattus norvegicus [18]; [24]): 15.7 mg/kg
inhibition (Rattus norvegicus [19]): Dose-dependent effect
inhibition (INH) [20]: Not Active
inhibition (INH) (Cytochrome P450 1A2): Not Active
inhibition (INH) (Cytochrome P450 2C19): Not Active
inhibition (INH) (Cytochrome P450 2C8): Not Active
inhibition (INH) (Cytochrome P450 2C9): Not Active
inhibition (INH) (Cytochrome P450 2D6): Not Active
inhibition (INH) (Cytochrome P450 3A4): Not Active
microsomal CLint [21]: < 8 µL/min/mg
IC50 (Ketohexokinase [22]): 316 nM
IC50 (Ketohexokinase [23]): 390 nM

Compound: N#Cc1cc(F)c(N)nc1Cl
Kd (Ketohexokinase [1]): 103 µM
IC50 (Ketohexokinase [2]): > 500000 nM
inhibition [3]: Active

Now from value to compound:

Kd (Ketohexokinase [1]): 62 µM
IC50 (Ketohexokinase [2]): 319000 nM
inhibition [3]: Active
Compound: Cc1cc(C)c(C#N)c(N2CCOCC2)n1

IC50 (Ketohexokinase [2]): 1030 nM
microsomal CLint [4]: 14 µL/min/mg
logD [5]: 2.2
Compound: C[C@]1(O)CCN(c2nc(N3CCN(CCO)CC3)cc(C(F)(F)F)c2C#N)C1

IC50 (Ketohexokinase [2]): 670 nM
IC50 (Ketohexokinase [6]; read-out: IC50): 640 nM
microsomal CLint [4]: < 8 µL/min/mg
logD [5]: 2.2
Papp [7]: 14 ×10⁻⁶ cm/s
solubility thermodynamic [8]: 147 µM (≈ 45.6 µg/mL)
fraction unbound at 10 µM [9]: 0.032
fCmax (Rattus norvegicus [10]): 1.3 µM
Compound: C[C@]1(O)CCN(c2c(C#N)c(C(F)(F)F)nc3cc[nH]c23)C1
